Laboratory results reported in ChEMBL document CHEMBL3877244, “Synthesis and biological evaluation of new aryl-alkyl(alkenyl)-4-benzylpiperidines, novel Sigma Receptor (SR) modulators, as potential anticancer-agents” (Eur J Med Chem, 2016).

Assays:
[1] = biological target: Sigma non-opioid intracellular receptor 1 (Cavia porcellus, UniProt Q60492); test: Displacement of [3H]-pentazocine from sigma 1 receptor in guinea pig brain cortical membrane after 120 mins by scintillation counting analysis; type: cell membranes
Chain of Sigma non-opioid intracellular receptor 1 (Cavia porcellus, UniProt Q60492) (Q60492 whole entry): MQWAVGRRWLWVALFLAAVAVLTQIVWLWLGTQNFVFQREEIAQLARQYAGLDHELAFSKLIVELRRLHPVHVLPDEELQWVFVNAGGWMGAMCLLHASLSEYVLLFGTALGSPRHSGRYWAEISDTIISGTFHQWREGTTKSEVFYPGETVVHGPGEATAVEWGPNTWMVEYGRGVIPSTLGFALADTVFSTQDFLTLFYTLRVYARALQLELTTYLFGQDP
How it was run: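 Nonspecific binding defined with unlabeled (+)-pentazocine. Filtration, then scintillation counting. IC50 by nonlinear regression, converted to Ki by Cheng–Prusoff.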

[2] = Displacement of [3H]-DTG from sigma 2 receptor in rat liver after 120 mins by scintillation counting analysis
How it was run: (§1)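 Rat liver homogenate (150 µg) incubated 120 min at room temperature with 3 nM [³H]-DTG in 50 mM Tris-HCl pH 8.0. (+)-Pentazocine 100 nM masked S1R; haloperidol 10 µM defined nonspecific binding. Ki by Cheng–Prusoff from IC50.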

[3] = Cytotoxicity against human Paca3 cells assessed as decrease in cell viability under starvation condition after 24 hrs by MTS assay; type: functional, cell-based; details: Paca3, 24 h
How it was run: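 Cells starved 24 h in low-glucose medium without FCS, then treated 24 h with compound in serum-free conditions. MTS read-out, OD 490 nm, expressed as percent of untreated control. IC50 read graphically from the dose-response plot. Three independent experiments in octuplicate.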

[4] = Cytotoxicity against human Paca3 cells assessed as decrease in cell viability using complete medium after 24 hrs by MTS assay; type: functional, cell-based; details: Paca3, 24 h
How it was run: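 Cells in exponential growth, 3×10^3 per well, in medium with 10% FCS. Capan-2, PaCa3, MDA-MB 231, SUM 159 and PC3 were grown in DMEM/Ham's F12 with glutamine 2 mM and insulin 10 µg/ml. U87 was grown in EMEM and LNCaP in RPMI, each with glutamine. Compound 0.1–100 µM, continuous exposure (24 h; 48 h for the 48 h lines). MTS, OD 490 nm. IC50 read graphically. Three independent experiments in octuplicate.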

[5] = Displacement of [3H]DTG from sigma 2 receptor in rat brain homogenates without cerebellum; type: tissue-based
[6] = Antiproliferative activity against human CFPAC cells after 24 hrs; type: functional, cell-based
[7] = Antiproliferative activity against human PANC1 cells after 24 hrs; type: functional, cell-based; details: PANC-1, 24 h
[8] = Antiproliferative activity against human BxPC3 cells after 24 hrs; type: functional, cell-based; details: BXPC-3, 24 h
[9] = Antiproliferative activity against human AsPC1 cells after 24 hrs; type: functional, cell-based; details: ASPC1, 24 h
[10] = Antiproliferative activity against human MIAPaCa2 cells after 24 hrs; type: functional, cell-based; details: MIA PaCa-2, 24 h
[11] = Displacement of [3H]-DTG from sigma 2 receptor in rat liver membranes after 120 mins by scintillation counting analysis; type: cell membranes, Membrane
How it was run: (§2)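 Rat liver homogenate (150 µg) was incubated 120 min at room temperature with 3 nM [3H]-DTG in 50 mM Tris-HCl pH 8.0, with test compound at 10^-10 to 10^-5 M (final). 100 nM (+)-pentazocine masked S1R and 10 µM haloperidol defined nonspecific binding. Filtration and scintillation counting were used. Ki came from regression IC50 via Cheng-Prusoff.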

[12] = Antiproliferative activity against mouse Panc02 cells after 24 hrs; type: functional, cell-based; details: Panc02, 24 h
[13] = Binding affinity to sigma 2 receptor (unknown origin); how it was run: as §2
[14] = biological target: Sigma non-opioid intracellular receptor 1 (Homo sapiens, UniProt Q99720); test: Binding affinity to sigma 1 receptor (unknown origin)
Chain of Sigma non-opioid intracellular receptor 1 (Homo sapiens, UniProt Q99720) (Q99720 whole entry): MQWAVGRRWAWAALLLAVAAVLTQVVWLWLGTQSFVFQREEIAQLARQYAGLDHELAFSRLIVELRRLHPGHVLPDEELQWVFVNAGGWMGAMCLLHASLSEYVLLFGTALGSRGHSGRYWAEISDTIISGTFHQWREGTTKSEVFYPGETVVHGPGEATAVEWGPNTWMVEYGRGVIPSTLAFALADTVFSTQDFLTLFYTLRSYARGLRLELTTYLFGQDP

[15] = Displacement of [3H]-DTG from sigma 2 receptor in Sprague-Dawley rat liver membranes after 120 mins by scintillation counting analysis; type: cell membranes, Membrane; how it was run: as §1

Compound	Ki [1]	Ki [2]	further results
CC(CCN1CCC(Cc2ccccc2)CC1)c1ccccc1 (stereo in doubt; 6b)	3 nM	7.9 nM	–
CC(O)(CCN1CCC(Cc2ccccc2)CC1)c1ccc2ccccc2c1 (stereo in doubt; 1b)	11 nM	79 nM	–
C/C(=C\CN1CCC(Cc2ccccc2)CC1)c1ccc2cc(O)ccc2c1	9.6 nM	305 nM	–
CC(O)(CCN1CCC(Cc2ccccc2)CC1)c1ccccc1 (stereo in doubt; 2a)	27 nM	339 nM	–
CC(O)(CCN1CCC(Cc2ccccc2)CC1)c1ccc2cc(O)ccc2c1 (racemic)	27 nM	118 nM	–
CC(O)(CCN1CCC(Cc2ccccc2)CC1)c1ccc2ccccc2c1 (racemic)	6.9 nM	62.5 nM	–
Fc1ccc(-n2cc(CCCCN3CCC4(CC3)OCc3ccccc34)c3ccccc32)cc1 [SIRAMESINE]	–	–	IC50 [3]: 6 µM; IC50 [4]: 45.4 µM; Ki [5]: 0.12 nM
CC(CCN1CCC(Cc2ccccc2)CC1)c1ccc2ccccc2c1 (single isomer, unassigned; (-))	6.9 nM	98 nM	–
O[C@@H](CN1C2CCC1CC(c1ccccc1)C2)c1cccc(Br)c1 (stereo not given in full)	–	–	IC50 [6]: ≤ 100 µM; IC50 [7]: ≤ 100 µM; IC50 [8]: ≤ 100 µM; IC50 [9]: ≤ 100 µM; IC50 [10]: ≤ 100 µM; Ki [11]: 12.3 nM; IC50 [12]: ≤ 100 µM
CC(CCN1CCC(Cc2ccccc2)CC1)c1ccc2ccccc2c1 (racemic)	5.6 nM	144 nM	–
CC(O)(CCN1CCC(Cc2ccccc2)CC1)c1ccccc1 (stereo in doubt; 2b)	40 nM	240 nM	–
CC(CCN1CCC(Cc2ccccc2)CC1)c1ccc2cc(O)ccc2c1 (stereo in doubt; 12)	59 nM	314 nM	–
CC(CCN1CCC(Cc2ccccc2)CC1)c1ccc2cc(O)ccc2c1 (single isomer, unassigned; (+))	35 nM	582 nM	–
COc1ccc(C)cc1NC(=O)OC1CC2CCCC(C1)N2CCCCCCCCCCN (stereo not given)	–	–	Ki [13]: 19 nM; Ki [14]: 133 nM
COc1ccc(C)cc1NC(=O)OC1CC2CCCC(C1)N2CCCCCCN (stereo not given)	–	–	IC50 [6]: ≤ 100 µM; IC50 [7]: ≤ 100 µM; IC50 [8]: ≤ 100 µM; IC50 [9]: ≤ 100 µM; IC50 [10]: ≤ 100 µM; IC50 [12]: ≤ 100 µM
CC(CCN1CCC(Cc2ccccc2)CC1)c1ccc2ccccc2c1 (single isomer, unassigned; (+))	6 nM	26 nM	–
CC(O)(CCN1CCC(Cc2ccccc2)CC1)c1ccccc1 (racemic)	9.8 nM	57 nM	–
C/C(=C\CN1CCC(Cc2ccccc2)CC1)c1ccccc1	0.7 nM	47 nM	–
CC(CCN1CCC(Cc2ccccc2)CC1)c1ccccc1 (racemic)	2.1 nM	6.5 nM	–
CC(O)(CCN1CCC(Cc2ccccc2)CC1)c1ccc2ccccc2c1 (single isomer, unassigned; (+))	10 nM	81 nM	–
CC(CCN1CCC(Cc2ccccc2)CC1)c1ccc2cc(O)ccc2c1 (single isomer, unassigned; (-))	13 nM	105 nM	–
CC(O)(CCN1CCC(Cc2ccccc2)CC1)c1ccc2cc(O)ccc2c1 (single isomer, unassigned; (-))	62 nM	905 nM	–
C[C@@H]1CN(CCCn2c3ccccc3c3ccccc32)C[C@H](C)N1 [RIMCAZOLE]	–	–	Ki [15]: 302 nM
COc1ccc(C)cc1NC(=O)OC1CC2CCCC(C1)N2Cc1ccc(N(C)C)cc1 (stereo not given)	–	–	IC50 [6]: ≤ 100 µM; IC50 [7]: ≤ 100 µM; IC50 [8]: ≤ 100 µM; IC50 [9]: ≤ 100 µM; IC50 [10]: ≤ 100 µM; IC50 [12]: ≤ 100 µM
CC(O)(CCN1CCC(Cc2ccccc2)CC1)c1ccc2cc(O)ccc2c1 (stereo in doubt; 9a)	70 nM	68 nM	–
CC(CCN1CCC(Cc2ccccc2)CC1)c1ccccc1 (single isomer, unassigned; (+))	2.9 nM	8.9 nM	–
